For assay [1], the system named is Mus musculus. Kind of assay: Effect on Arachidonic Acid-Induced Mouse Ear Inflammation expressed as percent inhibition of MPO at 50 mg/kg of oral administration. It is filed as functional. In short, it runs like this: (§1)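 Balb/c mice (20 g; N=6-10 vehicle, typically 5-6 per drug group) dosed intragastrically with compound in distilled water. Thirty minutes later, 1.0 mg arachidonic acid in 20 µL cold acetone applied to left ear. Ear thickness measured 1 h later. Left ears then harvested and MPO activity read spectrophotometrically (Bradley method). ED50 from multiple dose–response studies (4–5 doses) by linear regression.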

For assay [2], the system named is Mus musculus. The assay can be described thus: Dose required to inhibit 50% of arachidonic acid-induced inflammation after topical administration obtained from dose-response curves. It is filed as functional.
The test system of assay [3] is Mus musculus. The assay can be described thus: Effect on Arachidonic Acid-Induced Mouse Ear Inflammation expressed as percent inhibition of MPO at 500 ug/ear of topical administration.
Assay [4] addresses Leukotriene B4 receptor 1 (Homo sapiens, UniProt Q15722). The assay can be described thus: Inhibition of [3H]LTB4 binding to human neutrophils. The essentials: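 Intact human PMNs (10^6; >90% neutrophils, >95% viable) incubated with 0.2 nM [3H]LTB4 for 20 min at 0 °C in Hanks balanced salt solution with 0.1% ovalbumin. Compound tested at 0.1 nM–10 µM; nonspecific binding defined with 1 µM unlabeled LTB4. Bound ligand separated by filtration and counted by scintillation. Duplicate curves of 5–8 concentrations, at least two assays.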

Assay [5] concerns Mus musculus. Kind of assay: Dose required to inhibit 50% of arachidonic acid-induced inflammation after oral administration obtained from dose-response curves. The assay is classed as functional. In short, it runs like this: as §1
The test system of assay [6] is Mus musculus. Kind of assay: Effect on Arachidonic Acid-Induced Mouse Ear Inflammation expressed as percent inhibition of MPO at 25 mg/kg of oral administration. It is filed as functional. The essentials: as §1
In assay [7] the test system is Mus musculus. Kind of assay: Effect on Arachidonic Acid-Induced Mouse Ear Inflammation expressed as percent inhibition of MPO at 1000 ug/ear of topical administration. It is filed as functional.
The target of assay [8] is T1, Polyunsaturated fatty acid 5-lipoxygenase (Rattus norvegicus, UniProt P12527).
T1 sequence (P12527 whole entry): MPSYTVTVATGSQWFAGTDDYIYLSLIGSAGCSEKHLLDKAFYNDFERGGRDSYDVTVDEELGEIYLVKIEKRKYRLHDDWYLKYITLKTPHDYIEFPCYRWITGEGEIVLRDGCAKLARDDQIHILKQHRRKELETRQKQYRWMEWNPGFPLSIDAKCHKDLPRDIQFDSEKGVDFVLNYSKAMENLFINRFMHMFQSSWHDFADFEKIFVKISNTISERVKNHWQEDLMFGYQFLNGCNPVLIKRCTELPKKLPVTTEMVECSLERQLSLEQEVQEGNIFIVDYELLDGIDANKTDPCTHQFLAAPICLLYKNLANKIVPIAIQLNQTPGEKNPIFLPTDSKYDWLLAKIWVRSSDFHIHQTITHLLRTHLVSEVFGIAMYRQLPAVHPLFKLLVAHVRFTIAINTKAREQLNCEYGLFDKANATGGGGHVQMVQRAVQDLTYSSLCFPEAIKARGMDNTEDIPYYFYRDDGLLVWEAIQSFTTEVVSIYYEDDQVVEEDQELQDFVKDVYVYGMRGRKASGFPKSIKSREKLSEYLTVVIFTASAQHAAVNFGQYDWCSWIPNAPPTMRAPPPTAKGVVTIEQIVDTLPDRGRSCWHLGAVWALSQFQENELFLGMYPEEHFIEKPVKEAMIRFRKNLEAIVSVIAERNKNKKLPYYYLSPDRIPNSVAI
Kind of assay: Concentration required to inhibit RBL-1 supernatant 5-lipoxygenase.

Assay [9] addresses Cysteinyl leukotriene receptor 1 (Homo sapiens, UniProt Q9Y271). The assay can be described thus: Inhibitory concentration LTB4 with [3H]LTD4 in LTD4 receptor binding assay.
Assay [10] is filed under the species Homo sapiens. Kind of assay: Concentration required to block LTB4 induced degranulation in human PMNs. It is filed as functional. In short, it runs like this: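 Washed human PMNs (10^6, isolated by Ficoll-Hypaque, dextran sedimentation, hypotonic lysis) in 1 mL Earls balanced salt solution with 20 mM HEPES, 0.1% ovalbumin. Preincubated 10 min with 5 µg/mL cytochalasin B, then compound or vehicle 5 min at 37 °C, then 100 nM LTB4 for 3 min. Supernatant MPO measured kinetically at 460 nm (o-dianisidine/H2O2, pH 6.0). Four curves of 5–7 concentrations; mean IC50 ± SEM.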

The test system of assay [11] is Mus musculus. The assay can be described thus: Effect on Arachidonic Acid-Induced Mouse Ear Inflammation expressed as percent inhibition of MPO at 50 ug/ear of topical administration. The assay is classed as functional.

This note sets out measurements from ChEMBL document CHEMBL1129796, “(E)-3-[6-[[(2,6-dichlorophenyl)thio]methyl]-3-(2-phenylethoxy)-2- pyridinyl]-2-propenoic acid: a high-affinity leukotriene B4 receptor antagonist with oral antiinflammatory activity” (J Med Chem, 1996).

As a reminder, the inhibition in vivo is the percentage by which the read-out fell short of the control. A higher inhibition in vivo goes with strong suppression. In general, Inhibition refers to the drop in the measured response relative to a control, in per cent. A lower Inhibition goes with a response near the control. The Ki is a measure of affinity in units of concentration, obtained from inhibition or displacement. A high value points to a looser hold on the target. Broadly, the IC50 is the concentration at which inhibition is half-maximal. Higher therefore signals weaker potency in that assay.

Chain of Leukotriene B4 receptor 1 (Q15722 whole entry): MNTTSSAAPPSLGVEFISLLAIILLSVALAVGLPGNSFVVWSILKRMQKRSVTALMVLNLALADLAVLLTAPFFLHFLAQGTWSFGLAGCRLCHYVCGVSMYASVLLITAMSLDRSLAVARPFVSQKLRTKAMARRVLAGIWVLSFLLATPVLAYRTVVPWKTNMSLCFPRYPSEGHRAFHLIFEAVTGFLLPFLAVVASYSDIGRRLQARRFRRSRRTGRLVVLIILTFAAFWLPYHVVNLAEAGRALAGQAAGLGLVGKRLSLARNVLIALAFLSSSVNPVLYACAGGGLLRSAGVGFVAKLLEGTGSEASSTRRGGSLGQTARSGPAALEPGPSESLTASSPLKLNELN
Chain of Cysteinyl leukotriene receptor 1 (Q9Y271 whole entry, looked up): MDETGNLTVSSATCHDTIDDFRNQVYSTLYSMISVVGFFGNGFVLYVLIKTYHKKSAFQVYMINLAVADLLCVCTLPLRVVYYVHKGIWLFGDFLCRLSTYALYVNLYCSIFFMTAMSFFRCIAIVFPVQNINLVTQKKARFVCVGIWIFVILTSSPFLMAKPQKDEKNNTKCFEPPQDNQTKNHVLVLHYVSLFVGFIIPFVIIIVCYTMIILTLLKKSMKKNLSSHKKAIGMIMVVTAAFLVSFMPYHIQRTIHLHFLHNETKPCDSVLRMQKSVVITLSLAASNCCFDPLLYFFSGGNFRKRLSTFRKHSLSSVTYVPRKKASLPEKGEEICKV

In assay [1], `COc1ccc(CCCCCCCCOc2ccc(C[S+]([O-])c3cccc(N)c3)nc2/C=C/C(=O)O)cc1` (stereo not drawn) displayed an inhibition in vivo at 50 mg/kg of 0%. Moreover, the ED50 in assay [2] was found to be 350 ug ear-1. The Inhibition in assay [3] came to 55%.

In [4], `O=C(O)/C=C/c1nc(CSc2c(Cl)cccc2Cl)ccc1OCCc1ccc(F)cc1` returned a Ki of 1.5 nM. The same compound displayed an ED50 in [5] of 14.1 mg/kg. This compound also had an inhibition in vivo at 25 mg/kg in assay [6] of 75%.

In assay [1], `COc1ccc(CCCCOc2ccc(CSc3ccccc3)nc2/C=C/C(=O)O)cc1` showed an inhibition in vivo at 50 mg/kg of 26%. In addition, in assay [7], the Inhibition came to 49%. Besides, in assay [4], the Ki amounted to 2.8 nM.

Consider `O=C(O)/C=C/c1nc(CSc2c(Cl)cccc2Cl)ccc1OCCCc1ccccc1`, for which the inhibitory constant (Ki) in assay [4] came to 1.4 nM.

In turn, `O=C(O)/C=C/c1nc(CSc2c(Cl)cccc2Cl)ccc1OCc1ccc(F)cc1` displayed a Ki in assay [4] of 12 nM. This Ki lies about 8.6-fold higher than the previous one.

Turning to `O=C(O)/C=C/c1nc(CSc2c(Cl)cccc2Cl)ccc1OCCc1ccc(Cl)cc1`, in [4], the Ki turned out to be 1.3 nM. This Ki lies about 9.2-fold lower than the previous one.

`COc1ccc(CCOc2ccc(CSc3c(Cl)cccc3Cl)nc2/C=C/C(=O)O)cc1` yielded a Ki in assay [4] of 1.2 nM. The Ki values of the last two compounds are within 1.5-fold of each other.

Regarding `COc1ccc(CCCCOc2ccc(CSc3c(Cl)cccc3Cl)nc2/C=C/C(=O)O)cc1`, the inhibition in vivo at 50 mg/kg in [1] stood at 54%. This compound also returned an Inhibition in [7] of 82%. The compound also came in with a Ki in assay [4] of 1.5 nM. This compound gave an ED50 in assay [5] of 57.6 mg/kg.

Regarding `COc1ccc(CCCCCCCCOc2ccc(CSCc3cccc(C(=O)O)c3)nc2/C=C/C(=O)O)cc1`, the inhibition in vivo at 50 mg/kg in [1] is 0%. The same compound showed an ED50 in assay [2] of 390 ug ear-1. The compound also yielded an Inhibition in assay [3] of 69%.

With `O=C(O)/C=C/c1nc(CSc2c(Cl)cccc2Cl)ccc1OCCc1ccccc1` [TICOLUBANT], the figures for the concentration for half-maximal inhibition (IC50) in assay [8], in assay [9] and in [10] were 8200 nM, 16800 nM and 53 nM, respectively. Moreover, the Ki in assay [4] came to 0.78 nM. In addition, the ED50 came out at 14.8 mg/kg in [5] and 8 ug ear-1 in assay [2]. In [6], this compound returned an inhibition in vivo at 25 mg/kg of 70%. The compound further gave an Inhibition in [11] of 83%.
